Data on 17 compounds can be found in ChEMBL document CHEMBL4251591, “Primaquine hybrids as promising antimycobacterial and antimalarial agents” (Eur J Med Chem, 2018).

SMILES strings stand for the structures. Converted amounts (≈) assume the structure as drawn.

One test concerns Mycobacterium avium. As to the kind of experiment: Antimycobacterial activity against Mycobacterium avium subsp. paratuberculosis CIT03 clinical isolate after 11 days by Alamar Blue assay. The class given is functional. Conditions: CIT03, 264 h. In general terms: Resazurin is reduced to fluorescent resorufin, in cell work by metabolically active cells.
The test system of test [1] is Mycobacterium tuberculosis. Description: Antimycobacterial activity against Mycobacterium tuberculosis H37Ra ATCC 25177 after 7 days by Alamar Blue assay. The class given is functional. Conditions: H37Ra ATCC 25177, 168 h. The gist of the method: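 Log-phase culture washed and resuspended in supplemented Middlebrook 7H9GC broth, adjusted to McFarland No. 1, then diluted 1:20. Equal volumes of culture and DMSO-prepared compound dilutions were tested in duplicate for 7 days. 10% AlamarBlue was added, with 570/600 nm readings for background and after 24 h reincubation. Blue meant no growth, pink meant growth. MIC was the lowest concentration without visible growth.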

The subject of another test is L6. As to the kind of experiment: Cytotoxicity against rat L6 cells after 70 hrs by Alamar Blue-based assay. The class given is cell-based. To be noted: L6, 70 h. In short, it runs like this: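 Rat skeletal myoblast L-6 cells, 4000 per well, in RPMI 1640 with 10% FBS and L-glutamine. Eleven 3-fold serial dilutions spanning 100 to 0.002 were tested for 70 h. Alamar Blue was then added for 2 h and fluorescence read at ex 536 / em 588 nm. IC50 came from linear regression of sigmoid curves, averaged over two replicate experiments, with podophyllotoxin as control.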

Test [2] has as its system Mycobacterium avium complex sp. As to the kind of experiment: Antimycobacterial activity against Mycobacterium avium complex CIT19/06 clinical isolate after 5 days by Alamar Blue assay. The class given is functional. To be noted: CIT19/06, 120 h.
Another test concerns Plasmodium berghei. Description: Antimalarial activity against liver stage of firefly luciferase-expressing Plasmodium berghei infected in human HuH7 cells measured after 48 hrs post parasite addition by luciferase-based luminescence assay. The test is classed as functional, organism-based. Conditions: Huh-7, 48 h. In short, it runs like this:
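HuH7 hepatoma cells seeded at 1.0 × 10^4 per well the day before infection. Drug-containing medium was added 1 h before 1.0 × 10^4 sporozoites, followed by centrifugation at 1800 × g for 5 min. Infection load was read by bioluminescence 48 h later, and host viability by CellTiter-Blue. IC50 came from nonlinear regression of normalized dose-response curves.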

The next test deals with HEK293. Description: Cytotoxicity against human HEK293 cells. The test is classed as cell-based.

One may read the MIC as the smallest concentration in the dilution series that meets the test's criterion for growth inhibition. Low readings indicate greater potency, high ones weaker potency. A word on the IC50: it is the concentration at which inhibition is half-maximal.

As for `COc1cc(NC(C)CCCNC(=O)NCCCC(C)Nc2cc(OC)cc3cccnc23)c2ncccc2c1` (stereo unspecified), the figures for the minimum inhibitory concentration (MIC) (in the test with Mycobacterium avium; in test [1]; in test [2]) were 128 µg/mL (≈ 235 µM), 128 µg/mL (≈ 235 µM) and 256 µg/mL (≈ 470 µM), respectively. In the test with L6, this compound showed an IC50 of over 100 µg/mL.
In the case of `COc1ccc(/C=C/C(=O)NCCCC(C)Nc2cc(OC)cc3cccnc23)cc1` (stereo unspecified), the figures for the MIC (against Mycobacterium avium; in test [1]; in test [2]) were 64 µg/mL (≈ 153 µM), 64 µg/mL (≈ 153 µM) and 128 µg/mL (≈ 305 µM), respectively. The compound also displayed an IC50 in the test on L6 of over 100 µg/mL.
In the test on Plasmodium berghei, `COc1ccc(C(=NNC(=O)NNC(=O)NCCCC(C)Nc2cc(OC)cc3cccnc23)c2ccc(OC)cc2)cc1` (stereo unspecified) registered an IC50 of 82.8 nM. For the same compound, the minimal inhibitory concentration (MIC) with Mycobacterium avium amounted to 4 µg/mL (≈ 6.67 µM); in test [1], 2 µg/mL (≈ 3.34 µM); in test [2], 16 µg/mL (≈ 26.7 µM).
For the compound `COc1cc(NC(C)CCCNC(=O)NNC(=O)Nc2ccc(Cl)c(C(F)(F)F)c2)c2ncccc2c1` (stereo unspecified), the minimal inhibitory concentration (MIC) (with Mycobacterium avium; in test [1]; in test [2]) was 2 µg/mL (≈ 3.71 µM) in each case. The IC50 in the test on L6 is 30 µg/mL (≈ 55.7 µM).
`COc1cc(NC(C)CCCNC(=O)N(C)C(c2ccccc2)c2ccccc2)c2ncccc2c1` (stereo unspecified): the MIC (against Mycobacterium avium; in test [1]; in test [2]) was 128 µg/mL (≈ 265 µM) in each case. In the test on L6, this compound yielded a half-inhibitory concentration (IC50) of 80.5 µg/mL (≈ 167 µM).
With `COc1ccc(/C(=N/NC(=O)NCCCC(C)Nc2cc(OC)cc3cccnc23)c2ccccc2)cc1` (stereo unspecified), the minimal inhibitory concentration (MIC) against Mycobacterium avium is 128 µg/mL (≈ 250 µM); in test [1], 128 µg/mL (≈ 250 µM); in test [2], 256 µg/mL (≈ 500 µM). In addition, in the test with L6, the 50% inhibitory concentration (IC50) is over 100 µg/mL.
On to `COc1ccc(C(=NNC(=O)NCCCC(C)Nc2cc(OC)cc3cccnc23)c2ccc(OC)cc2)cc1` (stereo unspecified), for which the minimal inhibitory concentration (MIC) against Mycobacterium avium is 128 µg/mL (≈ 236 µM); in test [1], 128 µg/mL (≈ 236 µM); in test [2], 256 µg/mL (≈ 473 µM). Further, in the test with L6, the IC50 was over 100 µg/mL.
Consider `COc1cc(NC(C)CCCNC(=O)Nc2cc(C(F)(F)F)cc(C(F)(F)F)c2)c2ncccc2c1` (stereo unspecified), for which inhibition with HEK293 was half-maximal at 7.67 µg/mL (≈ 14.9 µM) (IC50).
As to `COc1cc(NC(C)CCCNC(=O)NNC(=O)Nc2ccc(C(F)(F)F)cc2)c2ncccc2c1` (stereo unspecified), the midpoint of inhibition with Plasmodium berghei, the IC50, lay at 74.9 nM. For the same compound, the minimal inhibitory concentration (MIC) (in the test with Mycobacterium avium; in test [1]; in test [2]) was 128 µg/mL (≈ 254 µM) in each case.
In the test on Plasmodium berghei, `COc1cc(NC(C)CCCNC(=O)NNC(=O)Nc2ccc(F)cc2)c2ncccc2c1` (stereo unspecified) displayed a half-maximal inhibitory concentration (IC50) of 1870 nM.
With `COc1cc(NC(C)CCCNC(=O)Nc2ccc(Br)cc2)c2ncccc2c1` (stereo unspecified), the minimum inhibitory concentration (MIC) with Mycobacterium avium amounted to 16 µg/mL (≈ 35 µM); in test [1] it was 8 µg/mL (≈ 17.5 µM); in test [2], 16 µg/mL (≈ 35 µM). This compound also registered a half-inhibitory concentration (IC50) with HEK293 of 200 µg/mL (≈ 437 µM).
Consider `COc1cc(NC(C)CCCNC(=O)NNC(=O)Nc2ccc(Cl)cc2)c2ncccc2c1` (stereo unspecified), for which, in the test with Plasmodium berghei, the IC50 is 42 nM. The MIC with Mycobacterium avium was 128 µg/mL (≈ 272 µM); in test [1], 128 µg/mL (≈ 272 µM); in test [2], 256 µg/mL (≈ 544 µM).
Turning to `COc1cc(NC(C)CCCNC(=O)Nc2ccc(C(F)(F)F)cc2)c2ncccc2c1` (stereo unspecified), the minimal inhibitory concentration (MIC) worked out at 8 µg/mL (≈ 17.9 µM) against Mycobacterium avium, 4 µg/mL (≈ 8.96 µM) in test [1] and 16 µg/mL (≈ 35.8 µM) in test [2]. In addition, in the test on HEK293, the half-inhibitory concentration (IC50) turned out to be 200 µg/mL (≈ 448 µM).
For the compound `COc1cc(NC(C)CCCNC(=O)/C=C/c2cc(C(F)(F)F)cc(C(F)(F)F)c2)c2ncccc2c1` (stereo unspecified), the IC50 in the test with Plasmodium berghei turned out to be 2390 nM. In addition, the values for the minimum inhibitory concentration (MIC) (in the test with Mycobacterium avium; in test [1]; in test [2]) were 16 µg/mL (≈ 30.4 µM), 16 µg/mL (≈ 30.4 µM) and 64 µg/mL (≈ 122 µM), respectively.
For `COc1cc(NC(C)CCCNC(=O)/C(C)=C/c2ccccc2)c2ncccc2c1` (stereo unspecified), the figures for the IC50 in the test with Plasmodium berghei and with L6 were 724 nM and over 100 µg/mL, respectively.
Take `COc1cc(NC(C)CCCNC(=O)NNC(=O)NC(c2ccccc2)(c2ccccc2)c2ccccc2)c2ncccc2c1` (stereo unspecified): the minimum inhibitory concentration (MIC) (against Mycobacterium avium; in test [1]; in test [2]) was 128 µg/mL (≈ 212 µM) each time. Also, the IC50 with L6 was over 65 µg/mL.
Consider `COc1cc(NC(C)CCCNC(=O)NNC(=O)Nc2cccc(Br)c2)c2ncccc2c1` (stereo unspecified), for which the IC50 with Plasmodium berghei was 182 nM; with L6 it was 20 µg/mL (≈ 38.8 µM). Moreover, the minimal inhibitory concentration (MIC) came out at 128 µg/mL (≈ 248 µM) in the test with Mycobacterium avium, 128 µg/mL (≈ 248 µM) in test [1] and 256 µg/mL (≈ 497 µM) in test [2].
